Compound activity (PubChem)
The list is not random: actives were taken first. Their share in the collection is about 6.8%.
HSF1 inh: HSF1 inhibition; NIH3T3-HGL HSE-luciferase, MG132-induced, luminescence 8 h; active compounds read low; activity change, negative = inhibition, % at 7.5 µM (by protocol); hit rate 0.77% among 300,000;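 active means more than half of replicate wells show activity change below -50%, luminescence cut by over half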;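 further: luciferase reports HSF-1 transcriptional activity via heat shock element; 0% = median of DMSO wells and -100% = zero luminescence signal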
AI-2 QS modul: modulates the Vibrio harveyi AI-2 quorum sensing system; activity change, % at 7.5 µM; Vibrio harveyi JMH597 AI-2 luminescence/OD600 ratio, 9 h; active compounds read low; strain lacks LuxN and CqsS sensors; 0 = neutral-control median; hit rate 0.4% among 300,000; in the data active means activity change below about -75%, passing the limit was not always enough;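 further: luminescence divided by OD600 gain over 9 h not by final OD600 alone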
ALR H2O2 inh: human ALR oxidase inhibition via reduced H2O2 | hit rate 3.8% among 290,000 | purified ALR, DTT oxidation, H2O2 HRP-luminol luminescence | P55789 | inhibition, % (test concentration not listed);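 active means mean replicate inhibition above about 79%, with every replicate also reaching it, limit read from the data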
Target sequence (P55789 whole entry, looked up): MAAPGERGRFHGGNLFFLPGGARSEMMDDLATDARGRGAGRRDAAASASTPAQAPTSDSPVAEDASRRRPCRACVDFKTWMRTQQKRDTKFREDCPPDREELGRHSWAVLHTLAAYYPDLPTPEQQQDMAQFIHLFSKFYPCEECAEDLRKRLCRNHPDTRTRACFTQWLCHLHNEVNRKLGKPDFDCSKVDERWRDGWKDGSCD
HSF-1 act: increases HSF-1 driven luciferase reporter signal. NIH3T3-HGL HSF-1 luciferase reporter, MG132, 8 h; 100% = twice DMSO control signal. activation, % at 9 µM. hit rate 1.7% among 300,000. AID 504408;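 active means mean replicate activation of at least 50% with a set share of replicates each reaching 50%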;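 further: 0% = median of the neutral control wells and 100% = twice that signal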
core dimer inh: blocks dimerization of HCV core protein. TR-FRET GST/Flag-core106 dimerization, 1536-well. inhibition, % at 5 µM. hit rate 0.33% among 300,000;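 active means inhibition above the mean of all tested compounds plus 3 SD, set per screening campaign, cut at about 45% in these data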
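test system = GST/Flag-tagged HCV core106 proteins | probe or stimulus = Eu donor and XL665 acceptor anti-tag antibodies | times = compound-protein-antibody incubation 4 h at 22.5 °C | signal = TR-FRET, excitation 340 nm, emission 617 and 671 nm | measure = percent inhibition of core106 dimerization signal | controls = wells lacking GST-core106 and wells with excess unlabelled core106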
PHOSPHO1 inh: blocks human PHOSPHO1 phosphatase activity | recombinant PHOSPHO1, absorbance phosphatase assay | inhibition, % at 13.3 µM | hit rate 1.1% among 290,000 | AID 1565; in the data active means inhibition above about 60%
Target sequence (Q8TCT1 whole entry, looked up): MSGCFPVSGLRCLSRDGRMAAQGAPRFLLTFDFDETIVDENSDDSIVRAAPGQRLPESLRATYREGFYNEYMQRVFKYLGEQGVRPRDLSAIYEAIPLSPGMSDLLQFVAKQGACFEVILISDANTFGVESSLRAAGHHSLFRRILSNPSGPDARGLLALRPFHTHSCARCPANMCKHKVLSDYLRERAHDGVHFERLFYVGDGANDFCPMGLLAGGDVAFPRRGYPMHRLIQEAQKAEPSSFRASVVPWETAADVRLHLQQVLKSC
* hit, by the source's call; ? = inconclusive; nt = no result shown.

SMILES	HSF1 inh	AI-2 QS modul	ALR H2O2 inh	HSF-1 act	core dimer inh	PHOSPHO1 inh
Cc1nnc(NC(=O)CSc2nc3ccccc3[nH]2)s1	-7	39	-6	-6	7	33
COc1ccc(C2Nc3ccccc3C(=O)N2Cc2ccco2)cc1COc1ccccc1F (stereo not given)	36	12	-3	76*	46*	14
O=C(C1=C[C@@H](C2CC2)C[C@@H](OCc2ccc(CO)cc2)O1)N1CCN(Cc2ccccc2)CC1	87	5	-12	104*	1	22
O=C(COC(=O)COc1ccccc1)NCc1ccco1	-4	19	29	13	1	nt
COc1ccc(-n2cc(CNCCc3nc(C)cc(C)n3)c(-c3ccccc3Cl)n2)cc1	12	26	-17	32	-8	22
COc1ccccc1N1C(=O)CC(Nc2ccc(N3CCOCC3)cc2)C1=O (stereo not given)	-3	32	100*	4	-10	-17
CN(Cc1ccccc1)C(=O)c1cc2ccccc2o1	-4	-26	13	4	6	-2
CCCc1cc(=O)oc2cc(C)cc(OCC(=O)N3CCC(C(N)=O)CC3)c12	-1	13	-20	6	2	23
CCOc1c(O)ccc(C2NC(=O)N(C)C(C)=C2C(=O)OC)c1[N+](=O)[O-] (stereo not given)	-6	10	89*	1	-3	-135
COc1ccc(NCc2cc(=O)[nH]c3ccccc23)cc1	4	-22	99*	-5	nt	26
Nc1ccc2nc(SCC(=O)N3CCOCC3)sc2c1	-5	27	99*	4	-3	8
Cc1cccc(C)c1Nc1c(-c2ccccn2)nc2ccccn12	3	25	94*	-3	-6	-36
Cc1cc(C)cc(-n2nnc(C(=O)NCc3ccc4c(c3)OCO4)c2N)c1	-10	28	0	-4	6	-2
CCn1c(SCC(=O)c2ccc(O)c(O)c2)nnc1-c1ccccc1	5	15	98*	9	-9	15
O=C(N/N=C(\CC(=O)c1cccs1)C(F)(F)F)c1ccncc1	-1	-12	98*	-4	1	12
Cn1c(N)c(C(=O)Nc2ccc3ccccc3c2)sc1=S	21	19	-4	27	3	96*
Cc1ccc(CNC(=S)NC2CCCCC2)cc1	-4	?	-5	2	nt	38
COc1cc(/C=N/NC(=O)c2ccc(O)cc2)ccc1Oc1ccc([N+](=O)[O-])cn1	1	6	92*	29	14	-94
CCCCn1c(N)c(N(CCOC)C(=O)COC(=O)COc2c(C)cc(C)cc2C)c(=O)[nH]c1=O	-1	10	nt	-3	-1	nt
Nc1ncnc(Nc2ccc(F)cc2)n1	3	15	nt	-4	3	-2
Cc1cc(Cl)cc(Br)c1OCCCN1C(=O)NC(C)(C)C1=O	32	19	8	75*	-1	9
COc1cccc(Nc2c([N+](=O)[O-])cncc2[N+](=O)[O-])c1	5	3	-42	6	1	3
Cc1cc(C)n2nc(SCC(=O)N3CCN(c4ccccc4)CC3)nc2n1	nt	nt	98*	nt	nt	nt
COC(=O)c1cc(OC)c(OC)cc1NC(=O)C(C)c1ccc([N+](=O)[O-])cc1 (stereo not given)	6	3	-13	39	7	1
O=C(N/N=C/c1ccc(O)c(O)c1O)/C(=C/c1ccc([N+](=O)[O-])cc1)NC(=O)c1ccccc1	-14	43	91*	-19	32	12
SMILES	HSF1 inh	AI-2 QS modul	ALR H2O2 inh	HSF-1 act	core dimer inh	PHOSPHO1 inh
CCN(CC(=O)Nc1ccc(NC(C)=O)cc1)C(=O)c1ccc(NC2CC2)c([N+](=O)[O-])c1	-3	nt	-7	-7	-10	nt
CCOC(=O)C1CCCN(C(=O)CSc2nnnn2C)C1 (stereo not given)	nt	nt	-9	nt	nt	nt
COc1cc2c(ccc3cc(OC)c(OC)c(O)c32)cc1O	1	29	99*	10	-5	22
Cc1cc2ncn(CCC(=O)NC(C)(C)C)c2cc1C	-9	38	6	5	0	-1
CCn1c(C)nc2cc(C(=O)N/N=C(\C)c3ccc(N4CCOCC4)cc3)ccc21	0	48	13	-1	-4	28
O=C(/C=C/c1ccccc1)NC(=S)NNC(=O)c1cccnc1	-1	-111*	?	-1	3	4
CCOC(=O)CN1CC23C=CC(O2)C(C(=O)NC2CCCCC2)C3C1=O (stereo not given)	-89*	15	3	-92	0	-14
COC(=O)c1ccc(=O)n(CC(=O)c2ccc(Cl)cc2)c1	1	4	-1	12	2	12
CN(C)CCn1c2c(c(SCC(=O)Nc3cccc4ccccc34)nc1=O)CCCC2	6	-1	20	7	-4	nt
Cc1ccc(-n2c(C)cc(/C=N/NC(=O)c3ccc(CN4CCOCC4)cc3)c2C)cc1	-11	9	10	-6	2	21
O=C(NCCc1ccccc1)c1cc(-c2ccccc2)c(N2CCOCC2)s1	6	18	5	12	24	nt
CC(=O)Nc1ccc(NC(=O)c2c(C)nn(-c3ccccc3)c2Cl)cc1C	0	26	1	1	2	49
COc1ccc(NC(=O)CC2C(=O)N(c3ccc(F)cc3)C(=S)N2NC(=O)c2ccc(Cl)cc2)cc1 (stereo not given)	21	27	0	8	-6	8
Cc1nnc2sc(SCc3ccccc3Cl)nn2c1=O	10	0	96*	11	-2	9
Oc1cccc(Nc2nc(NCC3CCCO3)c3ccccc3n2)c1 (stereo not given)	5	-20	100*	20	-1	-10
CCOC(=O)C1=C(C)NC(=S)NC1c1ccsc1 (stereo not given)	-67*	-13	2	-74	-4	27
Cn1c(=O)[nH]c(=O)c2c1nc(SCCN1CCCCC1)n2CCCc1ccccc1	nt	nt	6	nt	-4	88*
COc1ccccc1-n1c(-c2cccnc2)n[nH]c1=S	2	0	35	-1	-1	38
O=C(O)c1ccc(N=c2oc3cc(O)ccc3cc2C(=O)NCc2ccccc2)cc1	4	4	90*	2	3	28
O=C(CSc1c2c(nc3cc(Cl)ccc13)CCCC2)NCCCN1CCOCC1	141	-5	97*	189*	6	-14
Cc1[nH]c2ccccc2c1C(=O)C(=O)N1CCN(C)CC1	-3	9	-2	-3	3	68*
COc1cccc(CNc2nc(-c3cccnc3)nc3ccccc23)c1	22	19	15	69*	1	-23
